Experimental data taken from PMC3702663 (Journal of chemical information and modeling, 2013).
Read-outs that look alike come from different tables or passages of the source.

How the values were obtained:
hKOP receptor [1] = molecular target: T1, hKOP receptor (Homo sapiens, UniProt P41145); assay type: binding
DOP receptor [2] = molecular target: T2, DOP receptor (Homo sapiens, UniProt P41143); assay: BRET-based G protein; assay type: cell-based
MOP receptor [3] = molecular target: T3, MOP receptor (Homo sapiens, UniProt P35372); assay: BRET-based G protein; assay type: cell-based
hKOP receptor [4] = molecular target: T1, hKOP receptor; assay: BRET-based arrestin3 recruitment assay, hKOP-RLuc8 with arrestin3-mVenus; assay type: cell-based; details: Potency for arrestin3 recruitment at hKOP receptor, 5 min after ligand
In short: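 HEK293T cells transfected with polyethylenimine (1:3) using 0.2 µg hKOP receptor with C-terminal RLuc8, 15 µg human arrestin3-mVenus and 4.8 µg empty vector (20 µg total), grown in DMEM/10% FBS. Assayed 48 h post-transfection: cells resuspended in PBS, ~200,000/well, 5 µM coelenterazine H, then ligand 5 min later.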

DOP receptor [5] = molecular target: T2, DOP receptor; assay: Competitive inhibition of 3H-diprenorphine binding at the DOP receptor; details: 3H-diprenorphine 0.3 nM
MOP receptor [6] = molecular target: T3, MOP receptor; assay: Competitive inhibition of 3H-diprenorphine binding at the MOP receptor; details: 3H-diprenorphine 0.3 nM
hKOP receptor [7] = molecular target: T1, hKOP receptor; assay: BRET-based G protein; assay type: cell-based; details: relative to EKC

| Structure (SMILES) | Inhibition of 3H-diprenorphine binding (primary testing) (hKOP receptor [1]; 100 µM compound, 3H-diprenorphine 0.3 nM) | EC50 (DOP receptor [2]) [µM] | Agonistic activity at the MOP receptor, in words (MOP receptor [3]) | EC50 (hKOP receptor [4]) [µM] | Ki (DOP receptor [5]; Ki at the DOP receptor, reference ligand) [µM] | Ki (MOP receptor [6]; Ki at the MOP receptor, reference ligand) [µM] | Ki (DOP receptor [5]; Ki DOP, means ± S.E.M. (n=3)) [µM] | Ki (MOP receptor [6]; Ki MOP, means ± S.E.M. (n=3)) [µM] | Agonistic activity at the DOP receptor, in words (DOP receptor [2]; BRET) | Ki (hKOP receptor [1]) [µM] | Agonistic activity (GαoB activation) at hKOP receptor, in words (hKOP receptor [7]) | EC50 (DOP receptor [2]; read-out: Potency for G protein activation at the DOP receptor, BRET) [µM] |
| --- | --- | --- | --- | --- | --- | --- | --- | --- | --- | --- | --- | --- |
| O=C(CN1CCCC1C(=O)Nc1nccs1)Nc1cccc(F)c1 (racemic) [MCKK-17, 1-(2-(3-fluorophenylamino)-2-oxoethyl)-N-(thiazol-2-yl)pyrrolidine-2-carboxamide] | partially but significantly inhibited | > 1000 | Neither the racemic nor the MCKK-17 stereoisomers displayed significant activity | 160 ± 38 | – | – | – | – | – | – | – | – |
| CC[C@]12CCN(CC3CC3)[C@H](C(=O)c3ccc(O)cc31)[C@@H]2C [EKC, ethylketocyclazocine, reference compound] | – | – | – | – | 0.25 ± 0.031 | 0.17 ± 0.1 | – | – | – | – | – | – |
| O=C(CN1CCCC1C(=O)Nc1nccs1)Nc1cccc(F)c1 (centres unmarked) [MCKK-17R, 1-(2-(3-fluorophenylamino)-2-oxoethyl)-N-(thiazol-2-yl)pyrrolidine-2-carboxamide] | – | > 1000 | Neither the racemic nor the MCKK-17 stereoisomers displayed significant activity | > 1000 | – | – | 290 | 510 | most active enantiomer at the DOP receptor | – | – | – |
| O=C(CN1CCCC1C(=O)Nc1nccs1)Nc1cccc(F)c1 (centres unmarked) [MCKK-17S, 1-(2-(3-fluorophenylamino)-2-oxoethyl)-N-(thiazol-2-yl)pyrrolidine-2-carboxamide] | – | – | Neither the racemic nor the MCKK-17 stereoisomers displayed significant activity | 120 ± 47 | – | – | > 10000 | > 10000 | did not significantly activate the DOP receptor | 120 | full agonism relative to EKC | > 1000 |
